Assay results: ChEMBL document CHEMBL1153639, “A facile synthesis and antimycobacterial evaluation of novel spiro-pyrido-pyrrolizines and pyrrolidines” (2009)
In brackets after ≈: the same amount, converted by molar mass.

Tested on: Mycobacterium tuberculosis
Test: Antimycobacterial against multidrug resistant Mycobacterium tuberculosis by agar dilution method
Format: functional
Method in brief: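 Strain was an MDR-TB clinical isolate resistant to isoniazid and rifampicin, among other drugs. MIC read by agar dilution, run in triplicate.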

Structure (SMILES)	MIC [µM]
CN1CCC(=O)[C@]2(C1)[C@@H](c1ccc(Cl)cc1Cl)[C@@H]1CCCN1[C@@]21C(=O)Nc2ccccc21	1.66 (≈ 0.781 µg/mL)
CN1CCC(=O)[C@]2(C1)[C@@H](c1ccc(Cl)cc1Cl)CN(C)[C@@]21C(=O)Nc2ccccc21	0.88 (≈ 0.391 µg/mL)
CN1CCC(=O)[C@]2(C1)[C@@H](c1ccccc1Cl)[C@@H]1CCCN1[C@@]21C(=O)Nc2ccccc21	3.58 (≈ 1.56 µg/mL)
CC[C@@H](CO)NCCN[C@@H](CC)CO [ETHAMBUTOL]	61.2 (≈ 12.5 µg/mL)
NNC(=O)c1ccncc1 [ISONIAZID]	11.4 (≈ 1.56 µg/mL)
NC(=O)c1cnccn1 [PYRAZINAMIDE]	406 (≈ 50 µg/mL)
